Published values from different studies.
Each line is one published result; the experiments were not run side by side.
Target: Serine/threonine-protein kinase Sgk3 (SGK3, Homo sapiens, UniProt Q96BR1)
Residues used in one study (Q96BR1 1-496): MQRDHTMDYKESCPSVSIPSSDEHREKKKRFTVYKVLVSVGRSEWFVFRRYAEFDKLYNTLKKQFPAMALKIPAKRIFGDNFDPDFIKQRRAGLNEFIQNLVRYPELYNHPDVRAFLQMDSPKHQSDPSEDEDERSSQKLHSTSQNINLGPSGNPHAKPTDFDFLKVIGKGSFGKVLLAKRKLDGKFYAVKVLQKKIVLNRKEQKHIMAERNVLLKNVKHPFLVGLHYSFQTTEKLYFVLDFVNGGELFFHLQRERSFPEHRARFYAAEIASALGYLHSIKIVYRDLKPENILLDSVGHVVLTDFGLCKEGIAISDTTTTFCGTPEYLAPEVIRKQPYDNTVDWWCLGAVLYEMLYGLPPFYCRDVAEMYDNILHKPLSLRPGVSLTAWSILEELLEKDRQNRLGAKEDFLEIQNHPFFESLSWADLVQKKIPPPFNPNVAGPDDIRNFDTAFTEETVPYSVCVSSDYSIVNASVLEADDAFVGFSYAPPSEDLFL

CNC(=O)c1ccc(Nc2ncc(C(F)(F)F)c(NCc3nccnc3N(C)S(C)(=O)=O)n2)cc1  remaining binding (cell-free assay, competition with immobilised ligand; 0.1 µM): 85%
COc1cccc2c(NCc3ccccc3)nc(-n3c(N)nc4ccccc43)nc12  inhibition (target engagement in cells, inhibitor, chemoproteomics; 20 mM): -7.6%
Nc1ncnc2occ(-c3ccc(NC(=O)Nc4cc(C(F)(F)F)ccc4F)cc3)c12  remaining signal (cell-free assay, inhibitor; 20 µM): 6.6%
CCN(CC)c1ccc(C2=NNC(=O)CC2C)cc1[N+](=O)[O-] (stereo not drawn)  remaining activity (enzyme activity, inhibitor; 10 µM): 114%
COc1cc(Cl)c(C(=O)N[C@@H](CN[C@H]2CC[C@@H](N)CC2)Cc2ccc(C#N)cc2)cc1-c1ccc(CN[C@H](C)c2ccc(C)cc2)o1  remaining activity (enzyme activity, inhibitor; 1 µM): 83%
CCOc1cc(-c2nncn2C)ccc1Nc1ncc2cc(C)nc(NCC(C)(C)C)c2n1  inhibition (enzyme activity, inhibitor, FRET; 1 µM): < 15%
CCc1ccccc1C(=O)Nc1n[nH]c2c(C)c(F)c(C3C(C#N)=C(C)N(C)C(C)=C3C#N)cc12  remaining binding (cell-free assay, competition with immobilised ligand; 1 µM): 91%
CC(C)(C)c1nc2c(s1)c1nc(N)ncc1c1ccc(NS(=O)(=O)c3c(F)cccc3F)c(F)c12  remaining activity (enzyme activity, inhibitor, radiometric; 1 µM): 89%
Cc1ccc(NC(=O)c2ccc(C)c(C(F)(F)F)c2)cc1C#Cc1nn(C2CCC(O)CC2)c2ncnc(N)c12 (stereo not drawn)  remaining signal (cell-free assay; 10 µM): 98%
O=C(Nc1cccnn1)N1CC(C/C=C/c2cncc(Oc3ccc(C(F)(F)F)cn3)n2)C1  remaining binding (cell-free assay, competition with immobilised ligand; 1 µM): 87%
Cc1ccc(Nc2nccc(N(C)c3ccc4c(C)n(C)nc4c3)n2)cc1S(N)(=O)=O  inhibition (enzyme activity, inhibitor; 0.3 µM): 10%
Cc1cnc(NC2CCOCC2)nc1-n1cnc(C(=O)NC(CN)c2cc(F)cc(Cl)c2)c1 (stereo not drawn)  remaining activity (enzyme activity, inhibitor, radiometric; 1 µM): 92%
COc1cc2ncnc(Nc3ccc(Oc4ccccc4)c(C)c3C)c2cc1OC  inhibition (enzyme activity, inhibitor; 1 µM): -5%
CS(=O)(=O)N1CCCC(NC(=O)[C@H](CCC2CCCCC2)NC(=O)c2ccc(CNC(=O)c3cnc4ccccn34)cc2)C1 (stereo partly drawn)  remaining binding (cell-free assay, competition with immobilised ligand; 0.1 µM): 74%
N#CCCc1ccc2c(c1)-c1[nH]c3ccc([N+](=O)[O-])cc3c1CC(=O)N2  remaining signal (cell-free assay; 0.5 µM): 99.2%
c1ccc(CNc2nc(N3CCOc4ccccc43)nc3c2CCCC3)cc1  inhibition (target engagement in cells, inhibitor, chemoproteomics; 20 mM): -9%
O=C1CCc2cc(Nc3cc(OC4CCOCC4)c([N+](=O)[O-])cc3Cl)ccc2N1  remaining binding (cell-free assay, competition with immobilised ligand; 1 µM): 100%
Oc1cccc(-c2nc(N3CCOCC3)c3oc4ncccc4c3n2)c1  remaining signal (cell-free assay; 0.5 µM): 95.8%
Cc1cc(NC(=O)c2cccc3cc(-c4cccc5[nH]nc(N)c45)ccc23)ccc1F  activity vs control (enzyme activity, inhibitor; 0.1 µM): 106%
CNC(=O)c1cc(Oc2ccc(NC(=O)Nc3ccc(Cl)c(C(F)(F)F)c3)cc2)ccn1  inhibition (enzyme activity, inhibitor; 10 µM): 11%
Cc1cc(NC(=O)c2cccc(S(F)(F)(F)(F)F)c2)cc(-n2ccn3nc(-c4cccnc4)cc23)c1  remaining binding (cell-free assay, competition with immobilised ligand; 1 µM): 72.1%
O=C1Nc2ccc(Cl)cc2C1=Cc1cc(Cl)c(O)c(Cl)c1  remaining signal (cell-free assay; 0.5 µM): 98.6%
Cc1c(NC(=O)c2cc(C(N)=O)nc3cc(F)ccc23)c(C(F)(F)F)nn1Cc1ccc(C#N)cc1  remaining binding (cell-free assay, competition with immobilised ligand; 1 µM): 83%
O=C(Nc1cnn(-c2csc(C(=O)NC3COC3)c2)c1)Nc1c(F)cccc1Cl  remaining activity (enzyme activity, inhibitor; 5 µM): 95.3%
